Test [1] in a line: Her2 expression decrease, cell viability multiplex – SKBR3 breast tumor cells, AlphaScreen, ATP viability, primary screen (AID 461;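 active = Her2 level under about 52% in both replicate screens, with viability over 70% of control, limit read from the data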;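 as to Her2 level: lower value means less Her2 protein in the cells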;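 as to viability: percent of carrier control wells set as 100% viability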). The following applies: SKBR3 Her2 protein level, 18-24 h, measured here: SKBR3 viability, ATP luminescence, at 10 µM. (Bead proximity is the source of the signal in Alpha formats.)
In test [2] the target is Receptor tyrosine-protein kinase erbB-2 (Homo sapiens) (UniProt P04626). Described as above. As to conditions: 18-24 h, at 10 µM, stronger effect = lower value.
A short description of test [3]: reduced viability of SK-BR-3 breast cancer cells – cell-based, 24 h, human, pilot screen (AID 572).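 Also: compound exposure lasted between 18 and 24 h rather than exactly 24 h; 100% = carrier-treated control wells.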 The following applies: SK-BR-3 viability, CellTiter-Glo luminescence, at 10 µM, stronger effect = lower value.
Test [4] in a line: HUVEC growth inhibition – cell-based, human, primary screen (AID 575;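 active = viability at or below 30% in both replicate assays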;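 also: 100% = median of untreated cell wells with 0.1% DMSO on each plate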). The following applies: HUVEC proliferation, CellTiter-Glo luminescence, 72 h; at 10 µM; stronger effect = lower value. In outline:
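Assay system: Primary human umbilical vein endothelial cells | Quantity: 1250 cells per well | Medium: Supplemented EBM, 2% fetal bovine serum | Detection: CellTiter-Glo luminescence measuring cellular ATP | Read-out: % viability vs DMSO wells | Plate: Collagen-coated 384-well format | Times: 72 h exposure, 37 °C, 5% CO2, 30 min RT equilibration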
In general terms: ATP-based viability assays read luminescence as a measure of living cells.

Test [5] in a line: H69AR cell proliferation blockers – human, duplicate replicates, primary screen (AID 580;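 active = viability at or under a set limit in both replicates, limit being median viability minus 3 SD, cut at about 48% in these data, passing the limit was not always enough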;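 also: 100% = mean luminescence of untreated wells and 0% = no signal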). The following applies: H69AR lung tumor cells viability, ATP luminescence, 72 h; at 10 µM; stronger effect = lower value.
The nature of test [6]: MRP1 drug-resistance reversers in H69AR cells – cell-based, doxorubicin co-treatment, pilot screen (AID 601;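 active = viability loss from added drug above about 55%, and viability with drug at most 40%, in both replicates, limit read from the data, passing the limit was not always enough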). As to conditions: CellTiter-Glo, 72 h, at 10 µM; for differential viability (reversal): stronger effect = higher value.
The nature of test [7]: yeast transport mutant growth inhibition pilot in 384-well plates, post-Golgi transport modulator project (AID 636; in the data active = inhibition above about 31%). As to conditions: absorbance 615 nm, about 18 h, stronger effect = higher value.
Test [8] is described as follows: growth suppression of yeast trafficking mutant, preliminary HTS, modulators of trafficking downstream of Golgi apparatus project, 1536-format plate, OD 615 nm (AID 637; in the data active = inhibition above about 30%). The following applies: yeast transport mutant growth, absorbance 615 nm, 18 h; stronger effect = higher value.
Setting [9] is: H69AR cells + 2 uM doxorubicin, measured here: viability with 2 uM doxorubicin, stronger effect = lower value.
[10] abbreviates: H69AR cells, compound alone cytotoxicity.

This note sets out measurements from PubChem BioAssay.

Activity calls are given as the source filed them.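 The calls were made as follows, unless noted: active = viability at or below 10% of carrier control in both of two separate runs; inconclusive = viability at or below 10% in only one of the two runs; inactive = the rest.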

Chain of Receptor tyrosine-protein kinase erbB-2 (Homo sapiens) (P04626 whole entry, looked up): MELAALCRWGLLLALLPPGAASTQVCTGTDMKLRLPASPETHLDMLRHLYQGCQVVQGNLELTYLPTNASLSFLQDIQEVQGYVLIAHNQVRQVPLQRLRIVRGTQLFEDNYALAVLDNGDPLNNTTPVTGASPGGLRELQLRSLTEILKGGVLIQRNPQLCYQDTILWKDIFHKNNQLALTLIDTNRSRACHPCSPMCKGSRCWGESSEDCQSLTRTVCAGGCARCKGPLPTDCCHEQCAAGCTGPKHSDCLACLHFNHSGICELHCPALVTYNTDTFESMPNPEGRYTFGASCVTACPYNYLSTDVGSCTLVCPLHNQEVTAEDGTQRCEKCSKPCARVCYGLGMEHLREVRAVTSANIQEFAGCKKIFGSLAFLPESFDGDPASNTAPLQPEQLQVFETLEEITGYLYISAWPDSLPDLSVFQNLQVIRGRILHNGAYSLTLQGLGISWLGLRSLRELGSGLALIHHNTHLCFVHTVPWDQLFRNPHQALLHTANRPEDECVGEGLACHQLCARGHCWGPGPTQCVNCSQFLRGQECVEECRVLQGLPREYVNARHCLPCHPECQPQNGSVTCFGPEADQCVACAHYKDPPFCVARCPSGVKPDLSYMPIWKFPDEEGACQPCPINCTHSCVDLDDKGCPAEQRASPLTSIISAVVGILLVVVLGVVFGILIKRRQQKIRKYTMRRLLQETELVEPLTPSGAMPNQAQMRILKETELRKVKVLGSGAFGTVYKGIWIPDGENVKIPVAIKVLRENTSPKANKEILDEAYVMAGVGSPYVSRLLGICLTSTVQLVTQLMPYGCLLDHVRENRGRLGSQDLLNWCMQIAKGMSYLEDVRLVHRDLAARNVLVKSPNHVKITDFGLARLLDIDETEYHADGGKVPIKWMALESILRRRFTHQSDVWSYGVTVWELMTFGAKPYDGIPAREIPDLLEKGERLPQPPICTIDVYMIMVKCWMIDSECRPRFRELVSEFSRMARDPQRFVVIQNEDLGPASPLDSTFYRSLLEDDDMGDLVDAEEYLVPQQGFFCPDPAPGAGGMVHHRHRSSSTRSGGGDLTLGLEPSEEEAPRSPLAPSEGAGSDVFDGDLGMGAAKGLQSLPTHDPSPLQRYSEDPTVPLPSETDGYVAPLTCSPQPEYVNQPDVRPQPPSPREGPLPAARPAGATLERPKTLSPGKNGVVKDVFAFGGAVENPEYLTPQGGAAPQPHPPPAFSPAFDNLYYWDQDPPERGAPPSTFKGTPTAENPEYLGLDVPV

The viability is a read-out of living cells in per cent, often relative to untreated cells. The term inhibition denotes the relative decrease from the control value, in per cent. For `O=C(COc1ncnc2ccccc12)NCc1ccc2c(c1)OCO2`, the viability in test [1] was 100%; in test [3], 100% (inactive); in test [4], 92.8% (inactive); in test [5], 92.6% (inactive); in test [6] (setting [9]), 94.4%; in test [6] (setting [10]), 92.6%. The Her2 level in test [2] is 96% (inactive). Also, in test [6] (H69AR cells + 2 uM doxorubicin), the differential viability (reversal) is -1.82% (inactive). Moreover, the inhibition was -4.21% (inactive) in test [7] and 4.92% (inactive) in test [8].

Regarding `O=C(O)CC1NC(=O)N(c2ccccc2)C1=O` (stereo not given), the viability was 108% in test [1]; 108% (inactive) in test [3]; 109% (inactive) in test [4]; 99.3% (inactive) in test [5]; 91.5% in test [6] (setting [9]); 99.3% in test [6] (setting [10]). Besides, in test [2], the Her2 level is 85% (inactive). For the same compound, in test [6] (H69AR cells + 2 uM doxorubicin), the differential viability (reversal) was 7.85% (inactive). Also, the results for the inhibition in test [7] and in test [8] were -5.33% (inactive) and 0% (inactive), respectively.

In the case of `CCOC(=O)CN1CC23C=CC(O2)C(C(=O)Nc2ccc(OC)cc2OC)C3C1=O` (stereo not given), the viability in test [1] is 99%; in test [3], 99% (inactive); in test [4], 93.7% (inactive); in test [5], 98.9% (inactive); in test [6] (setting [9]), 93.9%; in test [6] (setting [10]), 98.9%. For the same compound, the Her2 level in test [2] was 99% (inactive). Further, the differential viability (reversal) in test [6] (H69AR cells + 2 uM doxorubicin) is 5.06% (inactive). For the same compound, the inhibition in test [7] was -0.77% (inactive); in test [8], 1.83% (inactive).

With `O=C(NCC(F)(F)F)N1CCOCC1`, the viability in test [1] is 96%; in test [3], 96% (inactive); in test [4], 89.5% (inactive); in test [5], 100% (inactive); in test [6] (setting [9]), 91.8%; in test [6] (setting [10]), 100%. Also, the Her2 level in test [2] is 85.5% (inactive). Moreover, the differential viability (reversal) in test [6] (H69AR cells + 2 uM doxorubicin) was 8.42% (inactive). The values for the inhibition in test [7] and in test [8] were -6.71% (inactive) and -6.19% (inactive), respectively.

On to `Cc1ccc(Cl)cc1N1CCN(C(=O)C2CCCN(S(=O)(=O)c3cnc[nH]3)C2)CC1` (stereo not given), for which the viability in test [1] is 86.5%; in test [3], 86.5% (inactive); in test [4], 69.8% (inactive); in test [5], 83.8% (inactive); in test [6] (setting [9]) it was 78%; in test [6] (setting [10]) it was 83.8%. The Her2 level in test [2] is 99.5% (inactive). The differential viability (reversal) in test [6] (H69AR cells + 2 uM doxorubicin) was 5.75% (inactive). Besides, the inhibition in test [7] is -2.93% (inactive); in test [8] it was -2.62% (inactive).

Consider `Cc1nn(C)c(C)c1CNC(=O)c1cc2n(n1)C(C(F)(F)F)CC(c1cccs1)N2` (stereo not given), for which the viability in test [1] was 89.5%; in test [3] it was 89.5% (inactive); in test [4], 107% (inactive); in test [5] it was 112% (inactive); in test [6] (setting [9]), 93.9%; in test [6] (setting [10]) it was 112%. In addition, the Her2 level in test [2] is 83% (inactive). For the same compound, the differential viability (reversal) in test [6] (H69AR cells + 2 uM doxorubicin) is 18.2% (inactive). Moreover, the inhibition in test [7] is 0.41% (inactive); in test [8], 0.32% (inactive).

For `Cc1ccc(CNC(=O)CSc2n[nH]c(N)n2)cc1`, the viability in test [1] was 100%; in test [3], 100% (inactive); in test [4], 82.3% (inactive); in test [5], 96.6% (inactive); in test [6] (setting [9]) it was 98.5%; in test [6] (setting [10]), 96.6%. Further, the Her2 level in test [2] is 99.5% (inactive). For the same compound, the differential viability (reversal) in test [6] (H69AR cells + 2 uM doxorubicin) was -1.86% (inactive). Also, the inhibition in test [7] was 0.79% (inactive); in test [8], 5.9% (inactive).

In the case of `O=C(CSc1nc2ccccc2n1CC(=O)N1CCCC1)Nc1nccs1`, the viability in test [1] was 106%; in test [3], 106% (inactive); in test [4], 98.4% (inactive); in test [5], 95.3% (inactive); in test [6] (setting [9]), 78.9%; in test [6] (setting [10]) it was 95.3%. Also, in test [2], the Her2 level is 93% (inactive). In addition, in test [6] (H69AR cells + 2 uM doxorubicin), the differential viability (reversal) is 16.4% (inactive). In addition, the inhibition is -0.92% (inactive) in test [7] and -6.73% (inactive) in test [8].

Regarding `COCCNC(=O)CCc1nc(-c2ccccc2)no1`, the viability in test [1] was 87%; in test [3], 87% (inactive); in test [4], 92.6% (inactive); in test [5], 103% (inactive); in test [6] (setting [9]), 98.1%; in test [6] (setting [10]), 103%. In addition, the Her2 level in test [2] was 103% (inactive). The differential viability (reversal) in test [6] (H69AR cells + 2 uM doxorubicin) is 5.2% (inactive). Further, the values for the inhibition in test [7] and in test [8] were -3.47% (inactive) and 2.7% (inactive), respectively.

Consider `Cc1cccc(-c2nnc(SCC#N)n2-c2cccc(Cl)c2)c1`, for which the viability in test [1] is 90.5%; in test [3] it was 90.5% (inactive); in test [4] it was 104% (inactive); in test [5], 84.6% (inactive); in test [6] (setting [9]) it was 88.6%; in test [6] (setting [10]) it was 84.6%. Moreover, the Her2 level in test [2] is 83.5% (inactive). Further, the differential viability (reversal) in test [6] (H69AR cells + 2 uM doxorubicin) is -3.93% (inactive). The inhibition in test [7] was -6% (inactive); in test [8] it was 0% (inactive).

Consider `CCCn1c(N)c(C(=O)CSc2nnc(Cc3ccccc3)o2)c(=O)n(C)c1=O`, for which the viability was 104% in test [1]; 104% (inactive) in test [3]; 75.2% (inactive) in test [4]; 84.6% (inactive) in test [5]; 98.2% in test [6] (setting [9]); 84.6% in test [6] (setting [10]). In test [2], the Her2 level is 90.5% (inactive). The differential viability (reversal) in test [6] (H69AR cells + 2 uM doxorubicin) was -13.6% (inactive). The inhibition in test [7] is 0.65% (inactive); in test [8], 3.93% (inactive).

Regarding `Cc1ccc(NC(=O)CS(=O)CC(=O)NCC2CCCO2)cc1` (stereo not given), the viability in test [1] was 96.5%; in test [3], 96.5% (inactive); in test [4] it was 103% (inactive); in test [5], 96.8% (inactive); in test [6] (setting [9]) it was 89%; in test [6] (setting [10]) it was 96.8%. For the same compound, the Her2 level in test [2] is 120% (inactive). The differential viability (reversal) in test [6] (H69AR cells + 2 uM doxorubicin) is 7.8% (inactive). For the same compound, the inhibition in test [7] was -1.62% (inactive); in test [8] it was 25% (inactive).

Consider `Cc1ccc(O)c(NC(=O)COc2cc(C)ccc2C)c1`, for which the viability in test [1] was 93.5%; in test [3], 93.5% (inactive); in test [4] it was 77.7% (inactive); in test [5], 89.4% (inactive); in test [6] (setting [9]), 84%; in test [6] (setting [10]) it was 89.4%. Besides, the Her2 level in test [2] is 89.5% (inactive). The differential viability (reversal) in test [6] (H69AR cells + 2 uM doxorubicin) was 5.4% (inactive). Further, the inhibition in test [7] is -1.97% (inactive); in test [8] it was -10.3% (inactive).

As for `Cc1ccccc1C(=O)Nc1c(C(=O)N2CCCC2)cnn1-c1ccccc1`, the viability in test [1] is 112%; in test [3], 112% (inactive); in test [4] it was 106% (inactive); in test [5], 91.9% (inactive); in test [6] (setting [9]), 82%; in test [6] (setting [10]), 91.9%. In addition, the Her2 level in test [2] is 79% (inactive). Also, the differential viability (reversal) in test [6] (H69AR cells + 2 uM doxorubicin) was 9.86% (inactive). Also, the inhibition was -7.7% (inactive) in test [7] and -0.63% (inactive) in test [8].
